Data set [1] is described as follows: MRT in ICR mouse at 5 mg/kg, iv by LC-MS/MS analysis. It counts as ADME, organism-based. The settings on record: in vivo. A digest of the protocol: (§1)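 Male ICR mice, 7~8 weeks, 30 ± 5 g; single dose 5 mg/kg IV (n = 5) or 50 mg/kg oral (n = 4). Plasma protein-precipitated with acetonitrile containing internal standard, then LC-MS/MS. Non-compartmental analysis; AUClast by trapezoidal rule. Mean ± SD.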

Data set [2] is described as follows: Cmax in ICR mouse at 5 mg/kg, iv by LC-MS/MS analysis. It counts as ADME, organism-based. On the set-up: dose 5 mg/kg, route intravenous. The following applies: in vivo. In short, it runs like this:
as §1

Data set [3] can be described thus: Tmax in ICR mouse at 5 mg/kg, iv by LC-MS/MS analysis. It counts as ADME, organism-based. The settings on record: in vivo. A digest of the protocol:
as §1

Data set [4] can be described thus: Stability in human liver microsomes assessed as drug recovery at 1 uM preincubated for 5 mins followed by addition of NADPH generation system and measured after 30 mins by LC-MS analysis. It counts as ADME, microsome. The settings on record: read-out: Drug recovery. A digest of the protocol:
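Human liver microsomes 0.5 mg/ml in 0.1 M phosphate, pH 7.4, with 1 μM compound. Preincubated 5 min at 37 °C, then NADPH-generating system added for 30 min at 37 °C. Acetonitrile with internal standard added to stop the reaction, centrifuged, and supernatant analysed by LC/MS as % remaining.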
A general note: Liver microsomes are vesicles of endoplasmic reticulum, rich in cytochrome P450 enzymes.

Data set [5] concerns Mus musculus. Put plainly: Sleep promoting activity in C57B1/6J mouse assessed as decrease in total rapid eye movement sleep time at 30 mg/kg, ip measured over 8 hrs by electroencephalogram method. It counts as functional. The arrangement: scale not given: the % may be the effect or the level left. In short, it runs like this:
(§2)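 Adult male C57Bl/6J mice, 10 weeks old, with parietal EEG screw electrodes implanted under ketamine. EEG and EMG recorded for 8 h from 9 AM, starting one day before dosing as baseline. On test day, 30 mg/kg i.p. at the start of the light phase, with EEG/EMG recorded for 8 h and scored in 2-h bins. n = 6-9 per group; mean ± SEM versus vehicle.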

In data set [6] the test system is Mus musculus. Put plainly: Sleep promoting activity in C57B1/6J mouse assessed as decrease in total rapid eye movement sleep time at 30 mg/kg, ip measured over 4 hrs by electroencephalogram method. It counts as functional. On the set-up: scale not given: the % may be the effect or the level left. In short, it runs like this:
as §2

The next data set addresses CYP2D6 (Homo sapiens, UniProt P10635). Put plainly: Inhibition of CYP2D6 in human liver microsomes assessed as remaining activity at 10 uM using dextromethorphan as substrate preincubated for 5 mins followed by addition of NADPH generating system measured after 15 mins by LC-MS analysis. It counts as ADME. The following applies: probe dextromethorphan, read-out: Activity. In short, it runs like this:
(§3)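 Human liver microsomes 0.25 mg/ml in 0.1 M phosphate, pH 7.4, with a probe cocktail: phenacetin 50 μM, diclofenac 10 μM, S-mephenytoin 100 μM, dextromethorphan 5 μM, midazolam 2.5 μM. Test compound at 10 μM versus 0 μM control. 5 min at 37 °C, then NADPH-generating system for 15 min. Acetonitrile quench; metabolites measured by LC/MS as % remaining activity.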

Data set [7] is described as follows: Apparent volume of distribution at steady state in ICR mouse at 5 mg/kg, iv by LC-MS/MS analysis. It counts as ADME, organism-based. The following applies: in vivo, read-out: Vdss. In short, it runs like this:
as §1

Data set [8] in a line: AUClast in ICR mouse at 50 mg/kg, po by LC-MS/MS analysis. It counts as ADME, organism-based. The arrangement: dose 50 mg/kg, route oral, time 0 - last. The settings on record: in vivo. A digest of the protocol:
as §1

The nature of data set [9]: Terminal half-life in ICR mouse at 5 mg/kg, iv by LC-MS/MS analysis. It counts as ADME, organism-based. The following applies: in vivo, read-out: beta t1/2 (converted). In short, it runs like this: as §1
Data set [10] can be described thus: Cmax in ICR mouse at 50 mg/kg, po by LC-MS/MS analysis. It counts as ADME, organism-based. On the set-up: dose 50 mg/kg, route oral. The settings on record: in vivo. A digest of the protocol:
as §1

A short description of data set [11]: AUC (0 to infinity) in ICR mouse at 50 mg/kg, po by LC-MS/MS analysis. It counts as ADME, organism-based. The arrangement: dose 50 mg/kg, time infinity, route oral. The following applies: in vivo. A digest of the protocol: as §1
Data set [12] relates to Mus musculus. Put plainly: Sleep promoting activity in C57B1/6J mouse assessed as increase in total non-rapid eye movement sleep time at 30 mg/kg, ip measured over 8 hrs by electroencephalogram method. It counts as functional. A digest of the protocol:
as §2

The target in another data set is CYP3A4 (Homo sapiens, UniProt P08684). Put plainly: Inhibition of CYP3A4 in human liver microsomes assessed as remaining activity at 10 uM using midazolam as substrate preincubated for 5 mins followed by addition of NADPH generating system measured after 15 mins by LC-MS analysis. It counts as ADME. The following applies: probe midazolam, read-out: Activity. A digest of the protocol:
as §3

Data set [13] concerns Mus musculus. Put plainly: Toxicity in ICR mouse assessed as mortality at 50 mg/kg, po. It counts as organism-based. The following applies: in vivo. A digest of the protocol: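 Observed in male ICR mice (7~8 weeks, 30 ± 5 g; n = 4) during a pharmacokinetic study after a single oral dose. Mice were held at 23 ± 3° and about 55% ± 10% humidity with standard feed and tap water. Blood was drawn via carotid artery from 0.25 to 8 h after dosing.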

The target in another data set is CYP2C9 (Homo sapiens, UniProt P11712). Put plainly: Inhibition of CYP2C9 in human liver microsomes assessed as remaining activity at 10 uM using diclofenac as substrate preincubated for 5 mins followed by addition of NADPH generating system measured after 15 mins by LC-MS analysis. It counts as ADME. The settings on record: probe diclofenac, read-out: Activity. In short, it runs like this:
as §3

The nature of data set [14]: Oral bioavailability in ICR mouse at 50 mg/kg by LC-MS/MS analysis. It counts as ADME, organism-based. The following applies: in vivo. In short, it runs like this: as §1
The species named for data set [15] is Homo sapiens. Put plainly: Selectivity index, ratio of Ki for human 5-HT1A receptor to Ki for human 5-HT7 receptor. A digest of the protocol:
(§4)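 Selectivity index taken as Ki at the other 5-HT receptor subtype divided by Ki at 5-HT7R, each from [3H]LSD membrane binding run by the NIMH PDSP. Ki values are means of at least three experiments in triplicate.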

The species named for data set [16] is Homo sapiens. Put plainly: Selectivity index, ratio of Ki for human 5-HT3 receptor to Ki for human 5-HT7 receptor. A digest of the protocol:
as §4

Structures are written as SMILES.

Sequence of CYP2D6 (P10635 whole entry): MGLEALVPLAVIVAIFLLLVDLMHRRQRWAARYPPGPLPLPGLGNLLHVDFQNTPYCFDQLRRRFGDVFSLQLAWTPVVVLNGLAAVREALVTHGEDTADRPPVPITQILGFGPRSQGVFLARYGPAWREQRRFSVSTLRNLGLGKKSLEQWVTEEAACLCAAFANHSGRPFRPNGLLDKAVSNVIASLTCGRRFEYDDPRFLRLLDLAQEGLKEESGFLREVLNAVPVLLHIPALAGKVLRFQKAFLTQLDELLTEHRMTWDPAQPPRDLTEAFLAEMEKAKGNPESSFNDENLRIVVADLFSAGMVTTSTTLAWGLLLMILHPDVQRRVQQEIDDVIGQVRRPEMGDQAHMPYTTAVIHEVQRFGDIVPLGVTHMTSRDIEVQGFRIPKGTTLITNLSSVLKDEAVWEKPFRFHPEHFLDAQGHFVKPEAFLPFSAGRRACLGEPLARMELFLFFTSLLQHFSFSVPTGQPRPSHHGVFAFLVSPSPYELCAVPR
Sequence of CYP2C9 (P11712 whole entry): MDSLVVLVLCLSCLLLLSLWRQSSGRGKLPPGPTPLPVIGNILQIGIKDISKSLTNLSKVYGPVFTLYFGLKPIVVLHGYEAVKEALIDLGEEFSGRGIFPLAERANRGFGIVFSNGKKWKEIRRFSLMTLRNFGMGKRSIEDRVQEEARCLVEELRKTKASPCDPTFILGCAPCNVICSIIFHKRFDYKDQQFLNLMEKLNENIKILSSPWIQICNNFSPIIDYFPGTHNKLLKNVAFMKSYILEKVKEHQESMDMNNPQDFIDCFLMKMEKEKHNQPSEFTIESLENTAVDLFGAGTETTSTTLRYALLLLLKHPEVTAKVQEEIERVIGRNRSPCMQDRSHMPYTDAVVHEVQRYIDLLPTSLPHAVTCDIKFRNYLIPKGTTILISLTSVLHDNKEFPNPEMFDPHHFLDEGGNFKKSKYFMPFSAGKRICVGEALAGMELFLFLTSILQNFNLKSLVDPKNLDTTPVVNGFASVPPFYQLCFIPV
Sequence of CYP3A4 (P08684 whole entry): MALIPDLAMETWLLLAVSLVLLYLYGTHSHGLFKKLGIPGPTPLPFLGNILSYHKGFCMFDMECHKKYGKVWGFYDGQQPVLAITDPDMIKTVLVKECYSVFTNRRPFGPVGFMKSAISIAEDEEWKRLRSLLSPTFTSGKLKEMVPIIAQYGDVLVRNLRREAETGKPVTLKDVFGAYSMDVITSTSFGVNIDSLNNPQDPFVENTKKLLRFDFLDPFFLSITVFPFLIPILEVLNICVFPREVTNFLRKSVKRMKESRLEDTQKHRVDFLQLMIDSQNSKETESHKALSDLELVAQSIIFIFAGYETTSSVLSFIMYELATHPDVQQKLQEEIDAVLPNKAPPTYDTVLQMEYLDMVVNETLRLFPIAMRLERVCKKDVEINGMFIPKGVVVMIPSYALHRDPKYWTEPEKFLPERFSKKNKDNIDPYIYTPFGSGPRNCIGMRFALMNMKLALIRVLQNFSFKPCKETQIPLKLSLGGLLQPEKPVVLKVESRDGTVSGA

What is called MRT is the average time that molecules of a dose stay in the body. By Cmax is commonly meant the peak of the concentration-time curve. Usually Tmax stands for the time from dosing to the highest level. Broadly, the AUC(0-t) is exposure summed from dosing to a finite time, without extrapolation to infinity. As a reminder, the AUC(0-inf) is the area under the concentration-time curve extrapolated to infinity. As usually defined, the bioavailability is the share of a dose that reaches the circulation, judged against a reference dose that is usually intravenous. In turn, `Clc1ccc(-c2n[nH]c3c2CCNCC3)cc1` gave an MRT in data set [1] of 2.5 h. The Cmax in data set [2] is 2200 ng/mL; in [10], 11800 ng/mL. Further, the Tmax in [3] stood at 6.6 min. In addition, the remaining at 0.5 h, 1 µM in data set [4] was found to be 82.4%. Also, the Activity with Mus musculus [5] is 36.7%; in the data set on Mus musculus [6], 69.4%; in the data set with Mus musculus [12], 21.4%; in the data set with Mus musculus [13], “Non-Toxic”. Further, the activity at 0.25 h, 10 µM was 75.7% on CYP2D6, 95.4% at CYP3A4 and over 100% on CYP2C9. Further, the Vd in data set [7] is 2.47 L/kg. The AUC(0-t) in data set [8] is 53700 ng·h/mL. Also, the half-life in data set [9] was 1.78 h. In addition, in data set [11], the AUC(0-inf) stood at 64300 ng·h/mL. In data set [14], this compound yielded a bioavailability of 90.8%.
On to `Fc1ccc(-c2n[nH]c3c2CCNCC3)cc1`, for which the Ratio Ki in the data set listed under Homo sapiens [15] came to 18.
In the case of `Cc1ccc(-c2noc3c2CCNCC3)cc1`, the Ratio Ki in the data set listed under Homo sapiens [16] was found to be 26.3.
